The target of data set [1] is T1, Transthyretin (Homo sapiens, UniProt P02766). Kind of data set: Inhibition of wild type TTR amyloidogenesis assessed as fibril formation at […] after 72 hrs at pH 4.4 by spectrophotometry relative to untreated control. More on the design: scale not given: the % may be the effect or the level left.
For data set [2], the system named is Transthyretin (Homo sapiens), P02766 [V50M]. Kind of data set: Inhibition of TTR V30M mutant amyloidogenesis assessed as fibril formation at […] after 72 hrs at pH 4.4 by spectrophotometry relative to untreated control. On the set-up: scale not given: the % may be the effect or the level left.
Data set [3] has as its target T1, Transthyretin. Put plainly: Inhibition of wild type TTR amyloidogenesis assessed as fibril formation at 7.2 uM after 72 hrs at pH 4.4 by spectrophotometry relative to untreated control. On the set-up: scale not given: the % may be the effect or the level left.
For data set [4], the system named is Transthyretin (Homo sapiens), P02766 [V50M]. Put plainly: Inhibition of TTR V30M mutant amyloidogenesis assessed as fibril formation at 7.2 uM after 72 hrs at pH 4.4 by spectrophotometry relative to untreated control. On the set-up: scale not given: the % may be the effect or the level left.
Data set [5] addresses T1, Transthyretin. Put plainly: Inhibition of wild type TTR amyloidogenesis assessed as inhibition of fibril formation after 72 hrs at pH 4.4 by spectrophotometry relative to untreated control.
Data set [6] addresses T1, Transthyretin. Kind of data set: Binding affinity to wild type TTR in human plasma assessed as covalent modification of TTR subunit after 18 hrs by RP-HPLC analysis. It is filed as cell-free.
In data set [7] the target is T1, Transthyretin. Kind of data set: Binding affinity to wild type TTR tetramer in human plasma assessed as covalent chemoselective amide bond formation with Lys15 residue of TTR subunit at 7.2 uM after 18 hrs by RP-HPLC analysis. The data set is classed as cell-free.
For another data set, the species on record is Homo sapiens. Put plainly: Binding affinity to TTR K15A mutant tetramer in human plasma assessed as covalent chemoselective amide bond formation with residue-15 of TTR subunit at 7.2 uM after 18 hrs by RP-HPLC analysis. It is filed as cell-free.
Data set [8] addresses T1, Transthyretin. Kind of data set: Stabilization of wild-type TTR tetramer assessed as time needed for 95% TTR-compound conjugate formation by C18-RP-HPLC.
In data set [9] the target is T1, Transthyretin. Put plainly: Stabilization of wild-type TTR tetramer assessed as rate of TTR-compound conjugate formation by C18-RP-HPLC.
Data set [10] in a line: Toxicity in human IMR32 cells assessed as reduction of cell viability after 24 hrs by resazurin reduction assay. The data set is classed as cell-based. The settings on record: imr-32, 24 h. The procedure, abridged:
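IMR-32 cells (6,000/well, overnight) were exposed 24 h at 37 °C to compound preincubated 18 h at 37 °C in HBSS without TTR, diluted 1:1 in supplemented Opti-MEM. Viability was read by resazurin fluorescence (Ex/Em 530/590, 1 h), as % of vehicle-treated cells after blank subtraction.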
(In general: The colour change of resazurin is a common sign of viable cells or microbes.)

Data set [11] concerns the target T1, Transthyretin. Put plainly: Binding affinity to TTR in human plasma at 10.8 uM after 24 hrs RP-HPLC analysis. The data set is classed as cell-free.
The target in data set [12] is T1, Transthyretin. Put plainly: Binding affinity to wild type TTR assessed as induction of benzoylation at Lys15 residue of TTR subunit by LC-MS method.
Data set [13] concerns the target T1, Transthyretin. Put plainly: Inhibition of wild type TTR induced cytotoxicity in human IMR32 cells assessed as cell viability after 24 hrs by resazurin reduction assay. The data set is classed as cell-based. The conditions noted are these: IMR-32. In outline: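 IMR-32 neuroblastoma cells were seeded at 6,000/well in Opti-MEM with 5% FBS and grown overnight. Cold-purified WT-TTR in HBSS was preincubated 18 h at 37 °C with compound, then diluted 1:1 in supplemented Opti-MEM onto cells. After 24 h at 37 °C, resazurin was added and fluorescence read (Ex/Em 530/590) after 1 h. Results are % of vehicle, blank-subtracted, mean ± SE of 2 experiments, at least triplicate.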

The target in data set [14] is T1, Transthyretin. Kind of data set: Binding affinity to wild-type TTR assessed as nonchemoselective conjugation of TTR after 18 hrs by C18-RP-HPLC.
The nature of data set [15]: Binding affinity to TTR K15A mutant assessed as nonchemoselective conjugation of TTR after 18 hrs by C18-RP-HPLC.
The target in data set [16] is T1, Transthyretin. Kind of data set: Inhibition of wild type TTR amyloidogenesis assessed as fibril formation at 1.8 to 2.7 uM after 120 hrs at pH 4.4 by spectrophotometry relative to untreated control.
Data set [17] concerns the target T1, Transthyretin. Kind of data set: Noncovalent binding affinity to wild type TTR T4 site assessed as fibril formation at 7.2 uM after 72 hrs at pH 4.4 by RP-HPLC analysis.
Data set [18] addresses T1, Transthyretin. Put plainly: Noncovalent binding affinity to TTR K15A mutant T4 site assessed as fibril formation at 7.2 uM after 72 hrs at pH 4.4 by RP-HPLC analysis.

Calls of active or inactive are those of the source. The rule behind the calls is not given here.

As for `Cc1cc(/C=C/c2cccc(C(=O)Sc3ccccc3)c2)cc(C)c1O`, the Activity was 16% on Transthyretin [1]; 34% in [2]; 2% at Transthyretin [3]; 3% in data set [4]; 48% on Transthyretin [6]; “Non-toxic” in data set [10]. For the same molecule, the inhibition entry at Transthyretin [5] and at Transthyretin [13] was “Dose-dependent effect” in each case. For the same molecule, the result on Transthyretin [7], at Transthyretin [11] and on Transthyretin [12] was Active. In addition, in the data set listed under Homo sapiens, the outcome was inactive. Moreover, the TIME on Transthyretin [8] is 1.35 h. Moreover, the T1/2 on Transthyretin [9] came to 15 min.
In the case of `Cc1cc(/C=C/c2ccc(C(=O)Sc3ccccc3)cc2)cc(C)c1O`, the outcome on Transthyretin [14] was Active.
Regarding `O=C(Sc1ccccc1)c1cccc(/C=C/c2cc(Br)c(O)c(Br)c2)c1`, the Activity on Transthyretin [1] is 12%; in data set [2], 17%; on Transthyretin [3] it was 2%; in data set [4] it was 3%; at Transthyretin [6], 36%. For the same molecule, the inhibition entry on Transthyretin [5] is “Dose-dependent effect”. Further, the result on Transthyretin [7], on Transthyretin [11] and on Transthyretin [12] was Active. Also, the outcome in the data set listed under Homo sapiens was inactive. Moreover, the TIME at Transthyretin [8] is 21.2 h.
On to `Cc1cc(/C=C/c2cccc(C(=O)Oc3ccc(F)cc3)c2)cc(C)c1O`, for which, in the data set filed under Homo sapiens, the outcome was inactive. In addition, the TIME on Transthyretin [8] was 21.9 h. Further, the Activity result in [10] was “Non-toxic”.
As to `Cc1cc(/C=C/c2cccc(C(=O)Oc3ccccc3[N+](=O)[O-])c2)cc(C)c1O`, the Activity on Transthyretin [1] turned out to be 21%; in [2], 33%; on Transthyretin [3], 4%; in [4], 3%; on Transthyretin [6] it was 49%. The IC50 (usually the point on the concentration scale where inhibition reaches its midpoint) on Transthyretin [5] was determined as 2260 nM. On Transthyretin [5], the inhibition entry was “Dose-dependent effect”. Further, the outcome at Transthyretin [7], on Transthyretin [11] and at Transthyretin [12] was Active. The result in the data set filed under Homo sapiens was inactive. For the same molecule, the TIME at Transthyretin [8] stood at 0.983 h. In addition, on Transthyretin [9], the T1/2 was 5 min.
As for `Cc1cc(/C=C/c2ccc(C(=O)Oc3ccccc3[N+](=O)[O-])cc2)cc(C)c1O`, the result (at Transthyretin [14]; in [15]) was Active.
For `Cc1cc(/C=C/c2cccc(C(=O)O)c2)cc(C)c1O`, at Transthyretin [5], the IC50 was 3070 nM. Moreover, the inhibition entry on Transthyretin [5] and on Transthyretin [13] was “Dose-dependent effect” each time. Moreover, the Activity entry in data set [10] was “Non-toxic”. In addition, on Transthyretin [16], the inhibition result was “Active”. The result on Transthyretin [17] and at Transthyretin [18] was Active.
As to `Cc1cc(/C=C/c2ccc(C(=O)Oc3ccc(F)cc3)cc2)cc(C)c1O`, the outcome on Transthyretin [14] was Active.
`Cc1cc(/C=C/c2ccccc2)cc(C)c1O`: the inhibition entry on Transthyretin [5] and at Transthyretin [13] was “Dose-dependent effect” in each case. The Activity result in [10] is listed as “Non-toxic”. In addition, the inhibition result at Transthyretin [16] is “Active”. The outcome at Transthyretin [17] and at Transthyretin [18] was Active.

These data come from ChEMBL document CHEMBL1212806, “Chemoselective small molecules that covalently modify one lysine in a non-enzyme protein in plasma” (Nat Chem Biol, 2010).
